Data on 16 compounds can be found in PubChem BioAssay.

A number with no mark means an inactive call.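 How the source made its calls: active means growth inhibition above 25% in both replicates, a cutoff set 3 SD above the mean; inconclusive means above 25% in only one replicate; inactive means the rest.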

A short description of the test: S. cerevisiae growth inhibition in permissive medium (OD615), pilot counter-assay for S. cerevisiae lifespan shortening project, permissive growth control (AID 705). To be noted: OD615, 24 h, at 10 µM, hits give high values. An outline of the steps:
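System: S. cerevisiae with engineered DeaD lifespan system / Measured by: absorbance (optical density) at 615 nm / Read-out: reduction in yeast growth (OD615) / Times: 4 h cell pre-growth, 24 h exposure at 30 °C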
Consider `COC(=O)c1ccsc1NC(=O)c1ccc(Cl)s1`, for which the growth inhibition was -17.6%.
On to `COC(=O)C1C(=O)c2c([nH]c(C(=O)OC3CCCCC3)c2C)CC1C` (stereo unspecified), for which the growth inhibition is -2.87%.
To `Cc1cc(-c2nnco2)c(C)n1-c1ccc(F)cc1` belongs -8.75%.
To `O=C1CCCCC(=O)N(c2ccccc2)c2ccccc21` belongs -9.64%.
Consider `CCOC(=O)N1CCN(C(=O)Cn2ncc3c2-c2ccccc2OC3)CC1`, for which the growth inhibition is -14%.
On to `COCc1cc(C)nc2sc3c(=O)n(Cc4ccco4)nnc3c12`, for which the growth inhibition was -8.08%.
Regarding `O=C1c2ccccc2C(=O)N1CCCc1nc2ccccc2c(=O)n1Cc1ccco1`, the growth inhibition was -12.9%.
The value for `CS(=O)(=O)c1ccc2nc(NC(=O)C3CCCCC3)sc2c1` was -0.52%; that for `CC(=O)Oc1cccc(N2C(=O)C3CC=C(Cl)CC3C2=O)c1` (stereo unspecified) was -5.15%; that for `Cc1cccc(-n2ncc3c(N4CCC(C)CC4)ncnc32)c1` was -5.82%.
For the compound `CCOc1ccc(C2c3c(oc4ccccc4c3=O)C(=O)N2c2ccc(C)cn2)cc1OC` (stereo unspecified), the growth inhibition was -7.41%.
As to `COc1ccc(N2C(=O)C(CC(=O)O)S/C2=C\C(C)=O)cc1` (stereo unspecified), the growth inhibition is -7.45%.
Take `Cn1c(Cn2c(=O)sc3ccccc32)nnc1SCC(=O)NCc1ccccc1`: the growth inhibition is -10.1%.
With `O=C(CCNS(=O)(=O)c1cccc2nonc12)NCc1cccs1`, the growth inhibition is -0.555%.
With `O=C(CN(Cc1ccc(F)cc1)S(=O)(=O)c1ccccc1)N1CCCCC1`, the growth inhibition was -9.46%.
As to `O=C1C2C(c3ccccc3)C=CC(c3ccccc3)C2C(=O)N1CCO` (stereo unspecified), the growth inhibition was -10.9%.
